Rows were chosen to be rich in hits. Some 0.72% of all compounds tested hit in one or more screens of this group.
bIAP inh: intestinal alkaline phosphatase (bovine) inhibition; purified bovine IAP, CDP-star luminescence, 30 min; AID 1019; inhibition, % at 20 µM; 190,000 tested, under 10 active;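 active = over 50% inhibition of intestinal alkaline phosphatase at 20 µM in the single-dose screen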
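System: Purified bovine intestinal alkaline phosphatase (IAP) enzyme | Input: IAP diluted 1/65,000,000 in the well | Also added: CDP-star chemiluminescent phosphatase substrate, 30 µM final | Dosing: 20 µM single dose | Times: Enzyme reaction for 30 min at room temperature | Detection: Luminescence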
mIAP act: increases mouse intestinal alkaline phosphatase activity; muIAP, CDP-Star luminescence, 30 min; active compounds read high; 1 = vehicle-only enzyme signal, 0 = enzyme-free wells; activation factor at 10 µM; 0.24% of 330,000 active;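 active = activation factor of at least 2 at 20 µM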
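also added = chemiluminescent substrate CDP-Star | test system = mouse IAP enzyme | signal = chemiluminescence readout | compound = DMSO-dissolved test compounds | incubation = 30 min at room temperature | benchmarks = DMSO wells, no-enzyme wells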
bIAP act: increases bovine intestinal alkaline phosphatase activity; 0.17% of 200,000 active; AID 1016; activation factor at 20 µM; purified bovine IAP, CDP-star luminescence, 30 min; active compounds read high; fold of DMSO-control signal, blank-subtracted;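 active = activation factor of 2 or more at 20 µM, a signal rise over negative controls twice the positive control's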
mIAP block: mouse IAP inhibition | purified mouse IAP, CDP-Star luminescence, 30 min | inhibition, % at 10 µM | 0.2% of 330,000 active | AID 2806;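 active = inhibition of at least 40% at 10 µM in the primary screen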
hIAP inh: human IAP inhibition; P09923; purified IAP, CDP-Star luminescence, 30 min; inhibition, % at 10 µM; 0.12% of 330,000 active; AID 2544;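 active = inhibition reaching a set limit with compound at 10 µM in the primary screen, cut at about 35% in these data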
Target sequence (P09923 whole entry, looked up): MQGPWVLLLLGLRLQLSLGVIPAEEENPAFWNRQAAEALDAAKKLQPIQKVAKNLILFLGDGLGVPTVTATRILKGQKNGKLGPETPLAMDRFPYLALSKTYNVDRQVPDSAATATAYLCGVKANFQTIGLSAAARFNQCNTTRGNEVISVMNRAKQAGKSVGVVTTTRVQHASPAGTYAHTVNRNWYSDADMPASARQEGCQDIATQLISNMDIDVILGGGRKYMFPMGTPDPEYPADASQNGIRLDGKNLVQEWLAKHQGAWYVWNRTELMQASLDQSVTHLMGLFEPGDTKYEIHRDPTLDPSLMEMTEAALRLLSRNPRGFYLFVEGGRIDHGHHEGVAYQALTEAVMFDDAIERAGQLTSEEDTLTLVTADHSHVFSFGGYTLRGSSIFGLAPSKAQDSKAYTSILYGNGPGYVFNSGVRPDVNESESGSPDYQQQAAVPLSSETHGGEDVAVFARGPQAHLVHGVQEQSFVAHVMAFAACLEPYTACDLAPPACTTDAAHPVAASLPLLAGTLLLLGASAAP
hIAP activ: increases human intestinal alkaline phosphatase activity | activation factor at 10 µM | 0.16% of 330,000 active | purified human IAP, CDP-Star luminescence, 30 min; active compounds read high; 1 = vehicle-only enzyme, 0 = enzyme-free background | AID 2524;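 active = activation factor of the enzyme at least 2-fold when tested at 20 µM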
Large screens that a line does not name were inactive.

O=C(NN1C(=O)/C(=C/C=C/c2ccccc2)SC1=S)c1ccncc1	none
COC(=O)c1sccc1NC(=O)Nc1cccc([N+](=O)[O-])c1	mIAP block 66 (no result: bIAP inh, bIAP act)
CCOC(=O)N1CCC(NC(=O)c2ccc3c(c2)N(Cc2ccccc2)CCS3)CC1	bIAP act 2.5
CC1CCC(NC(=O)C(C)N2C(=O)C3CCCCC3C2=O)CC1 (stereo unspecified)	none (no result: bIAP inh, bIAP act)
COc1cccc(NC(=O)Nc2cc(C(=O)O)ccc2C)c1	none
COc1ccc(-c2nn(-c3ccccc3C)cc2CNCCc2cnc[nH]2)cc1F	bIAP act 2.3
CC(NC(=O)Nc1ccc([N+](=O)[O-])cc1)C(c1ccccc1)N1CCOCC1 (stereo unspecified)	none
O=C(NCc1ccccc1)NC1(C(=O)N2CCN(c3ccccc3)CC2)CCCCC1	mIAP act 2.3, bIAP act 2.1
C/C(=C/c1ccccc1)C(=O)N1CCN(c2ccc(F)cc2)CC1	none (no result: bIAP inh, bIAP act)
COc1ccc(NC(=O)Nc2ccc3c(c2)C(=O)N([C@H](C)CO)C[C@H](C)[C@@H](CN(C)S(=O)(=O)c2ccccc2)O3)cc1	mIAP act 3.3 (no result: bIAP inh, bIAP act)
O=C(N/N=C/c1ccc(-c2ccccc2[N+](=O)[O-])o1)c1cncc(Br)c1	bIAP act 3.7
O=C(Nc1nc(-c2ccccc2)cs1)Nc1ccc(F)cc1F	none
CCN(CC)CCn1c(=N)n(CC(=O)c2ccc(C)cc2)c2ccccc21	mIAP block 41 (no result: bIAP inh, bIAP act)
O=C(NCCN1CCN(Cc2ccccc2)CC1)Nc1cc(Cl)cc(Cl)c1	mIAP act 2 (no result: bIAP inh, bIAP act)
COc1ccc(CNC(=O)C(C)n2ccc3cc(S(=O)(=O)N4CCCCCC4)ccc32)cc1 (stereo unspecified)	mIAP act 2.1 (no result: bIAP inh, bIAP act)
O=C(NCC1CCN(Cc2cccc(Cl)c2)CC1)Nc1ccc(Cl)cc1	mIAP act 3.1 (no result: bIAP inh, bIAP act)
FC(F)(F)c1cccc(NC(=S)NCC2COc3ccccc3O2)c1 (stereo unspecified)	mIAP act 3.6
COC(=O)C1CCN(C(=O)c2cc(-c3ccco3)nc3ccccc23)CC1	none (no result: bIAP inh, bIAP act)
COc1ccc(/C=C/c2nc(-c3ccccc3O)n[nH]2)cc1OC	none
COc1cc(/C=C2\CC/C(=C\c3cc(OC)c(O)c(OC)c3)C2=O)cc(OC)c1O	mIAP block 56 (no result: bIAP inh)
CN(C)c1ccc(CN(Cc2ccco2)C(=O)c2ccco2)cc1	none (no result: bIAP inh, bIAP act)
Cc1oc(-c2cc(Cl)cc(Cl)c2)cc1C(=O)NCCc1ccccc1	mIAP act 3.6
CCc1ccc(-c2cc(C(=O)N/N=C/c3ccco3)[nH]n2)cc1	none
CC(=O)N1CCC(N(CCN2CCOCC2)C(=S)Nc2ccccc2C)CC1	none
Cc1cc(C)cc(NC(=S)NCCN(C2CCCCC2)C2CCCC2)c1	mIAP act 2.1 (no result: bIAP inh)
CC(C)(C)n1nc2c(c1NC(=O)c1ccc(Br)o1)CS(=O)C2 (stereo unspecified)	bIAP act 2.6
COC(=O)CCCn1nc(NC(=O)c2ccco2)cc1C	none (no result: bIAP inh, bIAP act)
CCCCc1ccc(NC(=S)NCc2cccc(OC)c2)cc1	mIAP act 2.5
Cc1nonc1OCCNc1ccc([N+](=O)[O-])cc1	bIAP act 2.2
CC(=O)Nc1ccc(NC(=O)Nc2cccc(Cl)c2)cc1	none (no result: bIAP inh, bIAP act)
CC(=O)Nc1nc(-c2cccs2)cs1	none
Cc1ccc2nc(NCc3ccccc3)[nH]c2c1	bIAP act 2.8 (no result: mIAP act, mIAP block, hIAP inh, hIAP activ)
CC(NC(=O)C1CC1)C(c1cccs1)N1CCN(c2ccccc2)CC1 (stereo unspecified)	none
CC(NC(=S)NCCc1ccccc1)C(c1cccs1)N1CCN(Cc2ccccc2)CC1 (stereo unspecified)	mIAP act 5.3 (no result: bIAP inh)
O=C(CSc1nnc(-c2ccc3c(c2)OCO3)o1)Nc1c(F)cccc1F	mIAP block 55 (no result: bIAP inh, bIAP act)
CCCc1ccc(C(C)NC(=S)NCc2ccc(F)cc2)cc1 (stereo unspecified)	mIAP act 3 (no result: bIAP inh, bIAP act)
Cc1ccc(C(=O)Nn2cnnc2)cc1	none (no result: bIAP inh, bIAP act)
COc1ccc(OC)c(NC(=O)C2CCN(Cc3cnn(-c4ccccc4)c3-n3cccc3)CC2)c1	none
CCCCSCCCNC(=O)Nc1ccc(C)c(C)c1	mIAP act 2.7
CNc1nc2c(c(=O)[nH]c(=O)n2C)n1CCCc1ccccc1	none (no result: bIAP inh, bIAP act)
COc1cccc(/C=N/NC(=O)Cn2cnc3c2c(=O)n(C)c(=O)n3C)c1	none (no result: bIAP inh, bIAP act)
CCC(=O)Nc1cccc(-c2nnc(-c3cccc(NC(=O)CC)c3)o2)c1	mIAP block 44
O=C(N/N=C/c1ccc(F)cc1)c1cc(-c2ccccn2)nc2ccccc12	none (no result: bIAP inh, bIAP act)
COc1cccc(C(C)NC(=S)NCc2ccc(Cl)cc2)c1 (stereo unspecified)	mIAP act 2.5
Cc1cc(C)c(CN2CCN(C(=O)Cn3cnc4c(NCc5ccccc5)ncnc43)CC2)c(C)c1	none (no result: bIAP inh, bIAP act, hIAP inh, hIAP activ)
CCOc1cc(C(N)=O)cc(Br)c1OCc1ccccc1	none
C[C@H](NC(=O)NCc1ccc(F)cc1)C(=O)O	none
CCOc1ccc(C(C)NC(=S)NCc2ccc(Cl)cc2)cc1 (stereo unspecified)	mIAP act 4
COc1ccc(CC(=O)NCC2CCCN(Cc3cc(OC)cc(OC)c3)C2)cc1 (stereo unspecified)	none (no result: bIAP inh, bIAP act)
CCOC(=O)C1=C(c2ccccc2)N=c2s/c(=C\c3cccc(O)c3)c(=O)n2C1c1cccs1 (stereo unspecified)	none
COc1ccc(OC)c(NC(=S)NCCC(c2ccccc2)c2ccccc2)c1	mIAP act 2.6 (no result: bIAP inh, bIAP act)
COc1ccc(N(C(=O)c2ccn[nH]2)C(C(=O)NC(C)(C)C)c2ccc(F)cc2)cc1 (stereo unspecified)	bIAP act 3
CCOC(=O)N1CCC(NC(=O)c2ccc3c(c2)N(Cc2ccc(C)cc2)CCS3)CC1	none
CCCc1nnc(SCC(=O)O)n1CC	none (no result: bIAP inh, bIAP act)
O=C(Oc1ccccc1C(=O)N1CCOCC1)c1ccc(F)cc1	none (no result: bIAP inh, bIAP act)
Cc1ccc(SCc2nc3ccccc3n2CC(=O)Nc2ccccc2)cc1	mIAP act 2.4
OC[C@@H]1[C@@H](c2ccc(Cl)cc2)C(c2ccccc2)=NN1c1ccccc1	mIAP act 2 (no result: bIAP inh, bIAP act, hIAP inh, hIAP activ)
O=C(c1ccccc1)N1CCN(C(=O)c2ccc3c(c2)OCCO3)CC1	none
O=C1NC(=S)S/C1=C\c1coc2ccc(O)cc2c1=O	mIAP block 46 (no result: bIAP inh, bIAP act)
CCOc1ccc(-c2n[nH]c(=S)o2)cc1	mIAP block 44
